Assay results reported in ChEMBL document CHEMBL1154716, “Synthesis of some new S-triazine based chalcones and their derivatives as potent antimicrobial agents” (2010).
The source made the active and inactive calls.

Tests used:
[1] = test system: Escherichia coli; assay: Antimicrobial activity against Escherichia coli at 10 ug/disk after 24 hrs by disk diffusion assay; assay type: functional
Summary of the method: (§1)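 Disc diffusion on 4 mm filter discs. Bacteria are grown overnight in LB at 28 C, then adjusted in saline to 1.0 × 10^5 cfu/ml. The suspension is mixed into top agar over peptone agar plates. Plates are incubated 24 h at 28 C, and growth-inhibition zone diameter is measured. Streptomycin and ampicillin controls are applied from a 1 mg/ml stock. Tests are done in duplicate.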

[2] = test system: Bacillus cereus; assay: Antimicrobial activity against Bacillus cereus at 1 umol/spot after 18 hrs by TLC-bioautographic method; assay type: functional
Summary of the method: (§2)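 TLC bioautography. Samples are spotted on silica gel TLC plates, then sprayed with bacteria (1.0 × 10^5 cfu/ml) in tryptic soy broth. Plates are incubated 18 h at 37 C and sprayed with 3% aqueous p-iodonitrotetrazolium violet. After a further 3 h, growth is stopped with 70% EtOH. White zones on a pink background are scored as inhibition-zone diameter with standard errors.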

[3] = test system: Staphylococcus aureus; assay: Antimicrobial activity against Staphylococcus aureus after 24 hrs by microdilution technique; assay type: functional
Summary of the method: (§3)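 Broth microdilution in LB medium. Inoculum is 1.0 × 10^4 cfu per well, from a saline-adjusted suspension of 1.0 × 10^5 cfu/ml. Compounds are dissolved in DMSO. Incubated 24 h at 28 C. MIC is the lowest concentration with no visible growth under a binocular microscope. MBC is read by subculture into fresh broth for 72 h, with no growth taken as 99.5% kill. OD is read at 655 nm.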

[4] = test system: Micrococcus flavus; assay: Antimicrobial activity against Micrococcus flavus at 1 umol/disk after 24 hrs by disk diffusion assay; assay type: functional; summary of the method: as §1
[5] = test system: Listeria monocytogenes; assay: Antimicrobial activity against Listeria monocytogenes after 24 hrs by microdilution technique; assay type: functional; summary of the method: as §3
[6] = test system: Enterobacter cloacae; assay: Antimicrobial activity against Enterobacter cloacae at 1 umol/spot after 18 hrs by TLC-bioautographic method; assay type: functional; summary of the method: as §2
[7] = test system: Salmonella typhimurium; assay: Antimicrobial activity against Salmonella Typhimurium after 24 hrs by microdilution technique; assay type: functional, Salmonella enterica subsp. enterica serovar Typhimurium; summary of the method: as §3
[8] = test system: Listeria monocytogenes; assay: Antimicrobial activity against Listeria monocytogenes at 10 ug/disk after 24 hrs by disk diffusion assay; assay type: functional; summary of the method: as §1
[9] = test system: Enterobacter cloacae; assay: Antimicrobial activity against Enterobacter cloacae at 1 umol/disk after 24 hrs by disk diffusion assay; assay type: functional; summary of the method: as §1
[10] = test system: Micrococcus flavus; assay: Antimicrobial activity against Micrococcus flavus at 1 umol/spot after 18 hrs by TLC-bioautographic method; assay type: functional; summary of the method: as §2
[11] = test system: Salmonella typhimurium; assay: Antimicrobial activity against Salmonella Typhimurium at 10 ug/disk after 24 hrs by disk diffusion assay; assay type: functional, organism-based; settings: Salmonella enterica subsp. enterica serovar Typhimurium; summary of the method: as §1
[12] = test system: Escherichia coli; assay: Antimicrobial activity against Escherichia coli after 24 hrs by microdilution technique; assay type: functional; summary of the method: as §3
[13] = test system: Pseudomonas aeruginosa; assay: Antimicrobial activity against Pseudomonas aeruginosa at 10 ug/disk after 24 hrs by disk diffusion assay; assay type: functional; summary of the method: as §1
[14] = test system: Staphylococcus aureus; assay: Antimicrobial activity against Staphylococcus aureus at 1 umol/disk after 24 hrs by disk diffusion assay; assay type: functional; summary of the method: as §1
[15] = test system: Micrococcus flavus; assay: Antimicrobial activity against Micrococcus flavus after 24 hrs by microdilution technique; assay type: functional; summary of the method: as §3
[16] = test system: Staphylococcus aureus; assay: Antimicrobial activity against Staphylococcus aureus at 1 umol/spot after 18 hrs by TLC-bioautographic method; assay type: functional; summary of the method: as §2
[17] = test system: Salmonella typhimurium; assay: Antimicrobial activity against Salmonella Typhimurium at 1 umol/disk after 24 hrs by disk diffusion assay; assay type: functional, organism-based; settings: Salmonella enterica subsp. enterica serovar Typhimurium; summary of the method: as §1
[18] = test system: Pseudomonas aeruginosa; assay: Antimicrobial activity against Pseudomonas aeruginosa after 24 hrs by microdilution technique; assay type: functional; summary of the method: as §3
[19] = test system: Escherichia coli; assay: Antimicrobial activity against Escherichia coli at 1 umol/disk after 24 hrs by disk diffusion assay; assay type: functional; summary of the method: as §1
[20] = test system: Salmonella typhimurium; assay: Antimicrobial activity against Salmonella Typhimurium at 1 umol/spot after 18 hrs by TLC-bioautographic method; assay type: functional, Salmonella enterica subsp. enterica serovar Typhimurium; summary of the method: as §2
[21] = test system: Pseudomonas aeruginosa; assay: Antimicrobial activity against Pseudomonas aeruginosa at 1 umol/disk after 24 hrs by disk diffusion assay; assay type: functional; summary of the method: as §1
[22] = test system: Bacillus cereus; assay: Antimicrobial activity against Bacillus cereus at 1 umol/disk after 24 hrs by disk diffusion assay; assay type: functional; summary of the method: as §1
[23] = test system: Enterobacter cloacae; assay: Antimicrobial activity against Enterobacter cloacae after 24 hrs by microdilution technique; assay type: functional; summary of the method: as §3
[24] = test system: Staphylococcus aureus; assay: Antimicrobial activity against Staphylococcus aureus at 10 ug/disk after 24 hrs by disk diffusion assay; assay type: functional; summary of the method: as §1
[25] = test system: Bacillus cereus; assay: Antimicrobial activity against Bacillus cereus after 24 hrs by microdilution technique; assay type: functional; summary of the method: as §3
[26] = test system: Listeria monocytogenes; assay: Antimicrobial activity against Listeria monocytogenes at 1 umol/spot after 18 hrs by TLC-bioautographic method; assay type: functional; summary of the method: as §2
[27] = test system: Enterobacter cloacae; assay: Antimicrobial activity against Enterobacter cloacae at 10 ug/disk after 24 hrs by disk diffusion assay; assay type: functional; summary of the method: as §1
[28] = test system: Pseudomonas aeruginosa; assay: Antimicrobial activity against Pseudomonas aeruginosa at 1 umol/spot after 18 hrs by TLC-bioautographic method; assay type: functional; summary of the method: as §2
[29] = test system: Micrococcus flavus; assay: Antimicrobial activity against Micrococcus flavus at 10 ug/disk after 24 hrs by disk diffusion assay; assay type: functional; settings: for zone of inhibition at 10 µg/disc: read-out: IZ; summary of the method: as §1
[30] = test system: Bacillus cereus; assay: Antimicrobial activity against Bacillus cereus at 10 ug/disk after 24 hrs by disk diffusion assay; assay type: functional; summary of the method: as §1
[31] = test system: Escherichia coli; assay: Antimicrobial activity against Escherichia coli at 1 umol/spot after 18 hrs by TLC-bioautographic method; assay type: functional; summary of the method: as §2
[32] = test system: Listeria monocytogenes; assay: Antimicrobial activity against Listeria monocytogenes at 1 umol/disk after 24 hrs by disk diffusion assay; assay type: functional; summary of the method: as §1
[33] = Salmonella enterica subsp. enterica serovar Typhimurium

COc1ccccc1-c1cc(-c2ccc(Nc3nc(Nc4ccccc4)nc(Nc4ccccc4)n3)cc2)nc(N)c1C#N
86.5 µM: MIC [15] | MIC [25]
173 µM: MIC [3] | MIC ([7]; Salmonella enterica) | MIC [12] | MBC [15] | MIC [23] | MBC [25]
0.08 millimeter: inhibition zone (IZ) [6]
0.09 millimeter: inhibition zone (IZ) [26]
346 µM: MBC [3] | MIC [5] | MBC ([7]; Salmonella enterica) | MBC [12] | MIC [18] | MBC [23]
10 mm: zone of inhibition at 10 µg/disc [29]
0.04 millimeter: inhibition zone (IZ) [19]
692 µM: MBC [5] | MBC [18]
7 mm: zone of inhibition at 10 µg/disc ([1]; read-out: IZ)
6 mm: zone of inhibition at 10 µg/disc ([8]; read-out: IZ)
inactive: inhibition zone (IZ) [2] | inhibition zone (IZ) [9] | inhibition zone (IZ) [11] | inhibition zone (IZ) [13] | inhibition zone (IZ) [14] | inhibition zone (IZ) [16] | inhibition zone (IZ) [17] | inhibition zone (IZ) [21] | inhibition zone (IZ) [22] | inhibition zone (IZ) [24] | inhibition zone (IZ) [27] | inhibition zone (IZ) [28] | inhibition zone (IZ) [30] | inhibition zone (IZ) [31]
0.07 millimeter: inhibition zone (IZ) [20]
0.06 millimeter: inhibition zone (IZ) [4] | inhibition zone (IZ) [10]

Nc1nc(-c2ccc(Nc3nc(Nc4ccccc4)nc(Nc4ccccc4)n3)cc2)cc(-c2ccc([N+](=O)[O-])cc2)n1
352 µM: MBC [3] | MIC ([7]; Salmonella enterica) | MBC [12] | MIC [15] | MIC [18] | MBC [23] | MBC [25]
176 µM: MIC [3] | MIC [12] | MIC [23] | MIC [25]
inactive: inhibition zone (IZ) [1] | inhibition zone (IZ) [2] | inhibition zone (IZ) [4] | inhibition zone (IZ) [32] | inhibition zone (IZ) [6] | inhibition zone (IZ) [8] | inhibition zone (IZ) [9] | inhibition zone (IZ) [11] | inhibition zone (IZ) [13] | inhibition zone (IZ) [14] | inhibition zone (IZ) [16] | inhibition zone (IZ) [17] | inhibition zone (IZ) [19] | inhibition zone (IZ) [20, 33] | inhibition zone (IZ) [21] | inhibition zone (IZ) [22] | inhibition zone (IZ) [24] | inhibition zone (IZ) [27] | inhibition zone (IZ) [28] | inhibition zone (IZ) [29] | inhibition zone (IZ) [30] | inhibition zone (IZ) [31]
0.07 millimeter: inhibition zone (IZ) [10]
704 µM: MBC [5] | MIC [5] | MBC ([7]; Salmonella enterica) | MBC [15] | MBC [18]
0.1 millimeter: inhibition zone (IZ) [26]

CC(=O)N1N=C(c2ccc(Nc3nc(Nc4ccccc4)nc(Nc4ccccc4)n3)cc2)CC1c1ccco1 (centres undefined)
10 mm: zone of inhibition at 10 µg/disc [29]
0.09 millimeter: inhibition zone (IZ) [6] | inhibition zone (IZ) [20]
756 µM: MBC [3] | MIC [3] | MIC [5] | MIC ([7]; Salmonella enterica) | MBC [12] | MBC [15] | MBC [18] | MIC [18] | MIC [23] | MBC [25]
378 µM: MIC [12] | MIC [15] | MIC [25]
0.08 millimeter: inhibition zone (IZ) [26]
0.07 millimeter: inhibition zone (IZ) [16]
0.05 millimeter: inhibition zone (IZ) [4]
inactive: inhibition zone (IZ) [1] | inhibition zone (IZ) [2] | MBC [5] | inhibition zone (IZ) [32] | MBC [7, 33] | inhibition zone (IZ) [8] | inhibition zone (IZ) [9] | inhibition zone (IZ) [10] | inhibition zone (IZ) [11] | inhibition zone (IZ) [13] | inhibition zone (IZ) [14] | inhibition zone (IZ) [17] | inhibition zone (IZ) [19] | inhibition zone (IZ) [21] | inhibition zone (IZ) [22] | MBC [23] | inhibition zone (IZ) [24] | inhibition zone (IZ) [27] | inhibition zone (IZ) [28] | inhibition zone (IZ) [30] | inhibition zone (IZ) [31]

O=C(/C=C/c1cccs1)c1ccc(Nc2nc(Nc3ccccc3)nc(Nc3ccccc3)n2)cc1
816 µM: MBC [3] | MBC [5] | MBC ([7]; Salmonella enterica) | MBC [12] | MBC [18]
inactive: inhibition zone (IZ) [1] | inhibition zone (IZ) [2] | inhibition zone (IZ) [4] | inhibition zone (IZ) [32] | inhibition zone (IZ) [8] | inhibition zone (IZ) [9] | inhibition zone (IZ) [10] | inhibition zone (IZ) [11] | inhibition zone (IZ) [13] | inhibition zone (IZ) [14] | inhibition zone (IZ) [16] | inhibition zone (IZ) [17] | inhibition zone (IZ) [19] | inhibition zone (IZ) [20, 33] | inhibition zone (IZ) [21] | inhibition zone (IZ) [22] | inhibition zone (IZ) [24] | inhibition zone (IZ) [27] | inhibition zone (IZ) [28] | inhibition zone (IZ) [29] | inhibition zone (IZ) [30] | inhibition zone (IZ) [31]
204 µM: MIC [15] | MIC [23] | MIC [25]
0.08 millimeter: inhibition zone (IZ) [6] | inhibition zone (IZ) [26]
408 µM: MIC [3] | MIC [5] | MIC ([7]; Salmonella enterica) | MIC [12] | MBC [15] | MIC [18] | MBC [23] | MBC [25]
